Drawing on ChEMBL document CHEMBL1155291, “Structure-activity relationship of dopaminergic halogenated 1-benzyl-tetrahydroisoquinoline derivatives” (Eur J Med Chem, 2009), this text covers Ki, pKi and Ratio Ki for 8 compounds.

Broadly, the Ki is a measure of affinity in units of concentration, obtained from inhibition or displacement. The term pKi denotes the Ki on a negative log10 scale, so that one unit is a factor of ten. Lower therefore signals a large Ki.

The nature of experiment [1]: Displacement of [3H]SCH23390 from dopamine D1-like receptor in Wistar rat striatal membrane after 1 hr by scintillation counting. In kind it is cell membranes, Striatum. Summed up:
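Striatal membranes from female Wistar rats, 100 µg/mL, in Tris-ions buffer pH 7.4 (120 mM NaCl, 2 mM CaCl2, 5 mM KCl, 1 mM MgCl2, 0.1% ascorbic acid). Incubated 1 h at 23 °C with 0.25 nM [3H]-SCH23390 and competitor 10^-10 to 10^-4 M. Non-specific binding with 30 µM SK&F38393. Filtration, then scintillation counting. Ki from KD 0.36 nM. Mean ± SEM of 3–6 experiments.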

The species entered for a further experiment is Rattus norvegicus. Nature of the experiment: Selectivity ratio of Ki of Wistar rat dopamine D1-like receptor to Ki for Wistar rat dopamine D2-like receptor.
The nature of experiment [2]: Displacement of [3H]raclopride from dopamine D2-like receptor in Wistar rat striatal membrane after 1 hr by scintillation counting. In kind it is cell membranes, Striatum. The procedure, abridged: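 Striatal membranes from female Wistar rats, 200 µg/mL, in Tris-ions buffer pH 7.4 (120 mM NaCl, 2 mM CaCl2, 5 mM KCl, 1 mM MgCl2, 0.1% ascorbic acid). Incubated 1 h at 23 °C with 0.5 nM [3H]-raclopride and competitor 10^-10 to 10^-4 M. Non-specific binding with 50 µM apomorphine. Filtration, then scintillation counting. Ki from KD 1.25 nM. Mean ± SEM of 3–6 experiments.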
A general note: In a radioligand displacement assay an active substance lowers the binding of a labelled ligand.

Regarding `CN1CCc2cc(Cl)c(O)cc2C1Cc1ccc(Cl)cc1Cl` (stereo not given), the results for the Ki in experiment [1] and in experiment [2] were 241 nM and 269 nM, respectively. The negative-log Ki (pKi) in experiment [1] is 6.71; in experiment [2] it was 6.64. The Ratio Ki in the experiment filed under Rattus norvegicus was 0.9.

Consider `Oc1cc2c(cc1Cl)CCNC2Cc1ccccc1Br` (stereo not given), for which, in experiment [1], the affinity corresponds to a Ki of 110 nM and the negative logarithm of the Ki (pKi) stood at 7.06. In the experiment listed under Rattus norvegicus, the Ratio Ki came out at 2.4. In experiment [2], this compound came in with a Ki of 46 nM and a negative logarithm of the Ki (pKi) of 7.39.

`COc1cc2c(cc1Cl)CCN(C)C2Cc1ccccc1Br` (stereo not given): the Ki in experiment [1] was 1320 nM; in experiment [2] it was 1340 nM. Also, the negative-log Ki (pKi) in experiment [1] is listed as 5.89; in experiment [2], 5.9. Moreover, in the experiment filed under Rattus norvegicus, the Ratio Ki was 1.

For `COc1cc2c(cc1Cl)CCNC2Cc1ccc(Cl)cc1Cl` (stereo not given), in experiment [1], the Ki amounted to 11300 nM and the pKi stood at 5.01. Besides, the Ratio Ki in the experiment listed under Rattus norvegicus turned out to be 3.4. In experiment [2], this compound came in with a Ki of 3300 nM and a pKi of 5.51.

`Oc1cc2c(cc1Cl)CCNC2Cc1ccc(Cl)cc1Cl` (stereo not given): in experiment [1], the Ki stood at 183 nM and the pKi was determined as 6.74. For the same compound, the Ratio Ki in the experiment filed under Rattus norvegicus was found to be 1.7. Moreover, in experiment [2], the Ki turned out to be 107 nM and the pKi is 7.

In experiment [1], `COc1cc2c(cc1Cl)CCNC2Cc1ccccc1Br` (stereo not given) had a Ki of 1530 nM and a pKi of 5.83. Also, the Ratio Ki in the experiment listed under Rattus norvegicus came to 6.2. In addition, in experiment [2], the affinity corresponds to a Ki of 245 nM and the pKi stood at 6.63.

In experiment [1], `CN1CCc2cc(Cl)c(O)cc2C1Cc1ccccc1Br` (stereo not given) returned a Ki of 65 nM and a pKi of 7.21. Moreover, the Ratio Ki in the experiment listed under Rattus norvegicus worked out at 3.6. In experiment [2], this compound gave a Ki of 18 nM and a pKi of 7.76.

On to `COc1cc2c(cc1Cl)CCN(C)C2Cc1ccc(Cl)cc1Cl` (stereo not given), for which, in experiment [1], the inhibition constant Ki was determined as 15100 nM and the pKi is 4.84. The Ratio Ki in the experiment listed under Rattus norvegicus was found to be 2.5. Also, in experiment [2], the Ki was found to be 6130 nM and the pKi worked out at 5.23.
